Each block holds one substance with its values, some of them ahead of it.
Columns and labels:
Circular dichroism = format: physicochemical; settings: CD spectra in water, 200 to 260 nm
How it was run: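 Spectra of peptides and human apoA-I (17.8 to 178 μmol/L) recorded at 25°C in a thermostatted quartz cell with 0.1 mm path length, scanning 200–260 nm. Results expressed as mean residue ellipticity (deg cm² dmol⁻¹).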

[1] = test system: apoE−/− mice fed a high‐fat diet; experiment: Aortic atherosclerotic lesion formation, 16-week treatment; format: in vivo; settings: scrambled FAMP i.p. 3 times per week, 16 weeks; Oil Red O; mean±SD
How it was run: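 Male apoE−/− mice, bought at six weeks, fed a high-fat diet (0.5% cholesterol, 10% fat) and dosed i.p. 3 times per week for 16 weeks: test peptide at 10 or 50 mg/kg per day, or scrambled peptide. Whole aortas were then stained with Oil Red O. Lesion area was scored by image analysis as percentage of aorta from ascending aorta to abdominal bifurcation.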

apoE‐deficient mice [2] = experiment: Plasma lipid profiles by enzymatic assay, 16-week treatment; format: in vivo; settings: scrambled peptides i.p. 16 weeks, n=7; high-fat-fed apoE-deficient mice; mean±SD
How it was run: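 Overnight-fasting plasma taken after 16 weeks from 19 of 23 high-fat-fed apoE−/− mice. Dosing was i.p. 3 times weekly with scrambled peptide or test peptide at 10 or 50 mg/kg per day. Total cholesterol, triglyceride and HDL cholesterol were measured by enzymatic assay; mean±SD.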

apoE‐deficient mice [3] = experiment: Plasma lipoprotein profiles analyzed by HPLC, 16-week treatment; format: in vivo; settings: scrambled peptides i.p. 16 weeks, n=7, mean±SD
How it was run: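 Plasma from apoE−/− mice after 16-week i.p. dosing (3 times weekly) was separated by HPLC into 20 particle-size subfractions. Each subfraction was assayed enzymatically for total cholesterol, free cholesterol, triglycerides and phospholipids; mean±SD.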

A172 human glioblastoma = experiment: Cellular cholesterol efflux in A172 human cells; format: cell-based; settings: 4 hours
How it was run: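 A172 human glioblastoma cells were grown in DMEM with 10% FBS and antibiotics, then labelled with ³H‑cholesterol. Efflux ran in serum‑free medium with 0.2% BSA, 5 μmol/L T0901317 and 5 μmol/L 9‑cis‑retinoic acid, with or without 10 μmol/L probucol. Acceptor was human apoA‑I or test peptide at 20 μg/mL, or a molar dose series, for 4 h. n=4–5; mean±SD.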

[4] = test system: monocyte‐derived macrophages from an ABCA1‐deficient Tangier disease patient; format: cell-based, human; settings: 20 μg/mL, 4 hours, n=4
How it was run: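 Peripheral blood monocyte‑derived macrophages came from a healthy volunteer and a Tangier disease patient, with ethics approval and written consent. Cells were isolated by Lymphoprep density separation and labelled with ³H‑cholesterol. Efflux was run in serum‑free 0.2% BSA medium with or without 20 μg/mL human apoA‑I or test peptide for 4 h. n=4; mean±SD.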

ABCA1 = ABCA1 (Homo sapiens, UniProt O95477); experiment: Probucol-inhibitable, ABCA1-specific cholesterol efflux in A172 cells; format: cell-based; settings: probucol 10 μmol/L
ABCA1, sequence (O95477 whole entry): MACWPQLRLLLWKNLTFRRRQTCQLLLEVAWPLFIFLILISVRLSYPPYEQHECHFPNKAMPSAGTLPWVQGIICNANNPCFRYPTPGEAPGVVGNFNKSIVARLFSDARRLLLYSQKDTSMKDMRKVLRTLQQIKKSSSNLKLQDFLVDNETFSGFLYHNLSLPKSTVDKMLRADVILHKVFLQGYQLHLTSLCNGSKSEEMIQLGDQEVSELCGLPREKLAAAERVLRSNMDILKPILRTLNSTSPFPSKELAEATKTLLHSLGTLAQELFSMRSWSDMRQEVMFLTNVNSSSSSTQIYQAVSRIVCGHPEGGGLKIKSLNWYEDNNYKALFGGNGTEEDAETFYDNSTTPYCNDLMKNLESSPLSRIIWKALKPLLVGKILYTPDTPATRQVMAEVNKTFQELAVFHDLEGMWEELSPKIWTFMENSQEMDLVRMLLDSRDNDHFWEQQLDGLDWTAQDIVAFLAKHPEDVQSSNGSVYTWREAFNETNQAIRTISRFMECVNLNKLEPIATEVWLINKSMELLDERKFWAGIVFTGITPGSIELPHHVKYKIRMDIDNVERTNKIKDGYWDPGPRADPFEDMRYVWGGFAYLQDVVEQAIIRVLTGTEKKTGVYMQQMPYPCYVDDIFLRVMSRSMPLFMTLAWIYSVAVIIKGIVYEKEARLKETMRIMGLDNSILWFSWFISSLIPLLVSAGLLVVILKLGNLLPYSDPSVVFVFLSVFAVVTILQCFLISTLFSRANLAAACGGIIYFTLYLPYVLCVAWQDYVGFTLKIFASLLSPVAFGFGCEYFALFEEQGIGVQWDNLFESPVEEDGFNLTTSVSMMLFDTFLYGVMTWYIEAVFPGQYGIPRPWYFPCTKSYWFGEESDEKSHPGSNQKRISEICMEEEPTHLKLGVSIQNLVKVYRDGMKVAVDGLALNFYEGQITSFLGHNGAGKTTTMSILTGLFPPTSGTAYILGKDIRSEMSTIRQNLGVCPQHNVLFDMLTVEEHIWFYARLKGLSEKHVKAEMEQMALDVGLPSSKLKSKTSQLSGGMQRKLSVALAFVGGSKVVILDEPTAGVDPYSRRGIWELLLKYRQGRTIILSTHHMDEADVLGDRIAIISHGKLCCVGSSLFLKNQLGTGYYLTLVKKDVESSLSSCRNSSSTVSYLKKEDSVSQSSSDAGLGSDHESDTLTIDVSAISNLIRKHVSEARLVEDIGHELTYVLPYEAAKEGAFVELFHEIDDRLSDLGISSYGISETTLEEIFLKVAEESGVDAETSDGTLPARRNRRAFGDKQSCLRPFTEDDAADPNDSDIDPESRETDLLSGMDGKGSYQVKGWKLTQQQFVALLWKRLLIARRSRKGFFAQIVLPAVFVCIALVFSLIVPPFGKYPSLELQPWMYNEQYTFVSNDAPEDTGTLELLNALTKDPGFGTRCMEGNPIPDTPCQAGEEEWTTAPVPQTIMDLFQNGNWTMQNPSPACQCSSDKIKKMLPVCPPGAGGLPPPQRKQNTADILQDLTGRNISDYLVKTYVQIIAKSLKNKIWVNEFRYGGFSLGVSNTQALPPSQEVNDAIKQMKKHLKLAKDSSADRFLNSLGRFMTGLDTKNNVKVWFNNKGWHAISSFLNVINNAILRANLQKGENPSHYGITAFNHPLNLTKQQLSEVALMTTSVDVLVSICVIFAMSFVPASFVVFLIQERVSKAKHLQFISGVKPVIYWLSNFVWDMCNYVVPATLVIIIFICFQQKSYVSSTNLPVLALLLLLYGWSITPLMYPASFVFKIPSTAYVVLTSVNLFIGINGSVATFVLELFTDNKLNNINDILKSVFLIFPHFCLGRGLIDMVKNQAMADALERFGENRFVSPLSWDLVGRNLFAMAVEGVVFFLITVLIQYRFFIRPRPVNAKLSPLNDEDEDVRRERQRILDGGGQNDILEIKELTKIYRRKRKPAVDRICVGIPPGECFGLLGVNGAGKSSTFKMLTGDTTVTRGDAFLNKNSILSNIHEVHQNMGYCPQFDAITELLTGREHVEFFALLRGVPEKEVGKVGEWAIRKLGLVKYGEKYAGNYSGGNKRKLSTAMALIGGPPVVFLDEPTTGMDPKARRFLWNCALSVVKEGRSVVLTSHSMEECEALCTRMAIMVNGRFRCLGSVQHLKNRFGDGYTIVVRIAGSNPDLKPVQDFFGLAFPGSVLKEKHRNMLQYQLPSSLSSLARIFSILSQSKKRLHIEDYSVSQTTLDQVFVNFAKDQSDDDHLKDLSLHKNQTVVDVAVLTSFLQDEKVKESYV
How it was run: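 A172 glioblastoma cells, labelled with ³H-cholesterol, were held in serum-free 0.2% BSA medium with 5 μmol/L T0901317 and 5 μmol/L 9-cis-retinoic acid. Cells were exposed for 4 h to 20 μg/mL acceptor, with or without 10 μmol/L probucol. ABCA1-dependent efflux was taken as the probucol-inhibitable fraction.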

Substance: H-ATEHLSTLSEKAKPALEDLLKKLL-OH [FAMP4]
α‐helical conformation (CD spectra) (Circular dichroism): but not FAMP4, formed strong α‐helical conformations

Substance: H-ATEFLHLLLLKLLKKKEDELLAYA-OH [Scrambled FAMP, reference compound]
relative surface area of aortic plaque lesions [1]: 31.3±8.9%
HDL Cholesterol (apoE‐deficient mice [2]): 12.6 ± 4.8 mg/dL
Total Cholesterol (apoE‐deficient mice [2]): 1373.9 ± 499.2 mg/dL
Triglyceride (apoE‐deficient mice [2]): 119.9 ± 21.7 mg/dL
Cholesterol, CM (>80 nm) (apoE‐deficient mice [3]): 106.2 ± 47.8 mg/dL
Cholesterol, HDL (8 to 16 nm) (apoE‐deficient mice [3]): 23.0 ± 4.5 mg/dL
Cholesterol, HDL Subfractions Intermediate Particles (apoE‐deficient mice [3]): 12.0 ± 3.4 mg/dL
Cholesterol, HDL Subfractions Large Particles (apoE‐deficient mice [3]): 7.2 ± 1.5 mg/dL
Cholesterol, HDL Subfractions Small Particles (apoE‐deficient mice [3]): 3.8 ± 0.5 mg/dL
Cholesterol, LDL (16 to 30 nm) (apoE‐deficient mice [3]): 165.3 ± 25.4 mg/dL
Cholesterol, VLDL (30 to 80 nm) (apoE‐deficient mice [3]): 423.7 ± 96.1 mg/dL
Free cholesterol, CM (>80 nm) (apoE‐deficient mice [3]): 44.9 ± 20.5 mg/dL
Free cholesterol, HDL (8 to 16 nm) (apoE‐deficient mice [3]): 12.5 ± 1.4 mg/dL
Free cholesterol, HDL Subfractions Intermediate Particles (apoE‐deficient mice [3]): 5.1 ± 0.5 mg/dL
Free cholesterol, HDL Subfractions Large Particles (apoE‐deficient mice [3]): 5.7 ± 1.1 mg/dL
Free cholesterol, HDL Subfractions Small Particles (apoE‐deficient mice [3]): 1.7 ± 0.2 mg/dL
Free cholesterol, LDL (16 to 30 nm) (apoE‐deficient mice [3]): 80.9 ± 10.1 mg/dL
Free cholesterol, VLDL (30 to 80 nm) (apoE‐deficient mice [3]): 179.8 ± 35.9 mg/dL
Phospholipids, CM (>80 nm) (apoE‐deficient mice [3]): 53.0 ± 22.3 mg/dL
Phospholipids, HDL (8 to 16 nm) (apoE‐deficient mice [3]): 45.5 ± 10.3 mg/dL
Phospholipids, HDL Subfractions Intermediate Particles (apoE‐deficient mice [3]): 28.1 ± 7.4 mg/dL
Phospholipids, HDL Subfractions Large Particles (apoE‐deficient mice [3]): 12.4 ± 3.3 mg/dL
Phospholipids, HDL Subfractions Small Particles (apoE‐deficient mice [3]): 5.0 ± 1.7 mg/dL
Phospholipids, LDL (16 to 30 nm) (apoE‐deficient mice [3]): 133.6 ± 20.5 mg/dL
Phospholipids, VLDL (30 to 80 nm) (apoE‐deficient mice [3]): 228.2 ± 40.0 mg/dL
Triglyceride, CM (>80 nm) (apoE‐deficient mice [3]): 13.9 ± 7.5 mg/dL
Triglyceride, HDL (8 to 16 nm) (apoE‐deficient mice [3]): 3.3 ± 0.8 mg/dL
Triglyceride, HDL Subfractions Intermediate Particles (apoE‐deficient mice [3]): 1.5 ± 0.5 mg/dL
Triglyceride, HDL Subfractions Large Particles (apoE‐deficient mice [3]): 0.6 ± 0.2 mg/dL
Triglyceride, HDL Subfractions Small Particles (apoE‐deficient mice [3]): 1.1 ± 0.3 mg/dL
Triglyceride, LDL (16 to 30 nm) (apoE‐deficient mice [3]): 12.3 ± 4.2 mg/dL
Triglyceride, VLDL (30 to 80 nm) (apoE‐deficient mice [3]): 33.8 ± 7.7 mg/dL

Substance: human apoA‐I: Human apoA‐I purchased from Calbiochem, 243–amino acid major HDL protein
concentration adequate for a saturating effect on cholesterol efflux (A172 human glioblastoma; A172 cells): 20 µg/mL
effect of ABCA1 inactivation (probucol) on peptide-mediated cholesterol efflux (A172 human glioblastoma; probucol 10 μmol/L, 20 μg/mL): drastically inhibited
cholesterol efflux in Tangier disease macrophages vs healthy subject [4]: suppressed

α‐helical conformation (CD spectra) (Circular dichroism): formed strong α‐helical conformations
Substance: H-ALEHLFTLSEKALKALEDLLKKLL-OH [FAMP2]

Substance: Ac-DWFKAFYDKVAEKFKEAF-NH2 [L‐4F, reference compound]
percentage of probucol‐inhibitable, ABCA1‐specific cholesterol efflux (ABCA1): much more unspecific cholesterol efflux compared with FAMP5
